According to article PMC10583834 (Chemical Research in Toxicology, 2023):

Tests used:
women = conditions: cited from earlier work
CYP3A4 = CYP3A4 inactivation in human liver microsomes; cited from earlier work
recombinant CYP2B6 = target: T1, recombinant CYP2B6 (Homo sapiens, UniProt P20813); experiment: Glutathione trapping and metabolite formation with recombinant CYP2B6; type: in vitro ADME; conditions: recombinant CYP2B6 100 pmol/mL, 1 mM GSH, 60 min
T1 sequence (P20813 1-491): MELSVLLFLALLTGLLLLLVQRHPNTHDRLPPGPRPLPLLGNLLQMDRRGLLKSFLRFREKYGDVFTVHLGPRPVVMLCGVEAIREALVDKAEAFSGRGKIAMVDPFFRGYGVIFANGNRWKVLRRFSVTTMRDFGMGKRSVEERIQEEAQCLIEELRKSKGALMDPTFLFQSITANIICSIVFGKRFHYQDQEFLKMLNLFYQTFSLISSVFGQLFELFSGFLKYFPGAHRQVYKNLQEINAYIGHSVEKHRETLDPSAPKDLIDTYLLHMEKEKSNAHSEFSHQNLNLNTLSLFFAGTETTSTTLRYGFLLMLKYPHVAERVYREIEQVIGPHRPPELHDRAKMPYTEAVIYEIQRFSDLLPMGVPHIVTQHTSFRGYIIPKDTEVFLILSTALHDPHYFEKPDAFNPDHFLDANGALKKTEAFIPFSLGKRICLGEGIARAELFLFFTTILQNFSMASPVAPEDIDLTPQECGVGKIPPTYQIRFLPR
Procedure, shortened: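 Test compound at 50 or 100 μM was incubated with recombinant CYP2B6 (100 pmol/mL) in 100 mM potassium phosphate pH 7.4, 3 mM MgCl2 and 1 mM reduced GSH. Reactions were started with NADPH-regenerating mix, with no-NADPH controls, for 60 min. Methanol stop contained 1 μM 4OH-MDZ internal standard. Samples were centrifuged 20 min at 2000 × g, 4 °C. Supernatants were analysed by LC-UV(280 nm)-MS for metabolites and GSH adducts.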

- GSH metabolite formation (recombinant CYP2B6): no GSH metabolite was detected
Compound: Cc1ccnc2c1NC(=O)c1cccnc1N2C1CC1 [NVP, Nevirapine]
- Increased risk for severe rash reactions in women (women): 7 fold
